Assay results: ChEMBL document CHEMBL5149983, “Scaffold-Hopping Strategy on a Series of Proteasome Inhibitors Led to a Preclinical Candidate for the Treatment of Visceral Leishmaniasis” (J Med Chem, 2021)
≈ marks a conversion by molar mass, not a printed value. Calls of active or inactive are those of the source.

Key:
[1] = Intrinsic clearance in mouse liver microsomes; format: ADME, Microsome
[2] = Solubility of the compound in FaSSIF at pH 6.5 measured after 4 hrs by HPLC-UV analysis; format: physicochemical; conditions: for solubility at 4 h: FaSSIF, pH 6.5
[3] = Kinetic aqueous solubility of the compound by CLND method; format: physicochemical; conditions: buffer; read-out: Kinetic_solubility
[4] = Inhibition of chymotrypsin activity of proteasome beta5 subunit in Leishmania donovani amastigotes infected in human THP-1 cells incubated for 96 hrs by INMAC assay; conditions: THP-1, 96 h, read-out: pEC50 (converted)
[5] = Genotoxicity against Salmonella typhimurium by Ames test; format: toxicity; conditions: salmonella enterica subsp. enterica serovar typhimurium
[6] = Cytotoxicity against human THP-1 cells; format: toxicity, cell-based
Leishmania donovani [7] = test: Antileishmanial activity against amastigote stage of Leishmania donovani MHOM/ET/67/HU3 infected in BALB/c mouse assessed as reduction in parasitemia at 25 mg/kg, po bid for 10 days; format: functional, organism-based; conditions: time 10.0 day
Leishmania donovani [8] = test: Antileishmanial activity against amastigote stage of Leishmania donovani MHOM/ET/67/HU3 infected in po dosed BALB/c mouse assessed as reduction in parasitemia administered twice a day for 10 days; format: functional; conditions: MHOM/ET/67/HU3, 240 h, time 10 day
[9] = Time during which drug concentration exceeds EC90 for inhibition of chymotrypsin activity of proteasome beta5 subunit in Leishmania donovani amastigotes infected in human THP-1 cells in NMRI mouse blood at 50 mg/kg, po by UPLC-MS/MS analysis; format: organism-based; conditions: in vivo
Procedure, shortened: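 Not measured directly. Time above EC90 at 50 mg/kg po was projected from the 10 mg/kg oral mouse blood profile, assuming exposure rises linearly with dose.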

THP-1 = conditions: Leishmania donovani, time 96.0 hrs
[10] = Metabolic stability of the compound in human plasma assessed as parent compound remaining measured after 3 hrs; format: ADME, cell-free; conditions: read-out: Stability
[11] = Time during which drug concentration exceeds EC90 for inhibition of chymotrypsin activity of proteasome beta5 subunit in Leishmania donovani amastigotes infected in human THP-1 cells in NMRI mouse blood at 10 mg/kg, po by UPLC-MS/MS analysis; format: organism-based; conditions: in vivo
Procedure, shortened: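 Mice received a single 10 mg/kg oral dose, with a separate 3 mg/kg iv arm in the same PK study. Blood levels were followed over time, and time above the EC90 threshold was taken from the oral blood profile.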

[12] = Metabolic stability of the compound in mouse plasma assessed as parent compound remaining measured after 3 hrs; format: ADME, cell-free; conditions: read-out: Stability

Compound | CLH [1] [mL/min/g] | EC50 [6] [µM] | further results
O=C(Nc1ccc(F)c(-c2nc3ncc(N4CCOCC4)cn3n2)c1)N1CCCC1 | < 0.5 |  | 
C[C@H]1CN(c2cnc3nc(-c4cc(NC(=O)N5CCCC5)ccc4F)ccn23)CCO1 | 2.7 |  | solubility at 4 h [2]: 1320 µM (≈ 561 µg/mL); solubility kinetic [3]: ≥ 362 µM; EC50 [4]: 1.26 µM
O=C(Nc1ccc(F)c(-c2cn3nc(N4CCOCC4)cnc3n2)c1)N1CCCC1 |  |  | solubility at 4 h [2]: 32 µM (≈ 13.2 µg/mL); Activity [5]: Toxic
O=C(Nc1nccc(-c2cn3cc(N4CCOCC4)cnc3n2)n1)N1CCCC1 | < 0.5 | > 50.1 | solubility ([2]; simulated gi fluid, pH 6.5, 4 h): > 2500 µM
O=C(Nc1cnnc(-c2cn3cc(N4CCOCC4)cnc3n2)c1)N1CCCC1 | < 0.5 | > 50.1 | 
O=C(Nc1cccc(-c2cc3cc(-c4ccccc4)cnc3[nH]2)c1)N1CCCC1 |  | > 50.1 | 
O=C(Nc1ccc(F)c(-c2ccn3c(N4CCNCC4)cnc3n2)c1)N1CCCC1 | < 0.5 | > 50.1 | 
O=C(Nc1ccc(F)c(-c2cc3nc(N4CCOCC4)cnc3[nH]2)c1)N1CCCC1 |  | > 50.1 | 
O=C(Nc1ccc(F)c(-c2cn3ncc(N4CCOCC4)cc3n2)c1)N1CCCC1 |  | > 50.1 | 
CC(=O)N1CCN(c2cnc3nc(-c4cc(NC(=O)N5CCCC5)ccc4F)ccn23)CC1 |  | > 50.1 | 
O=C1CN(c2cnc3nc(-c4cc(NC(=O)N5CCCC5)ccc4F)ccn23)CCN1 |  | > 50.1 | 
O=C(Nc1cccc(-c2cc3ncc(-c4ccccc4)cn3n2)c1)N1CCCC1 |  | > 50.1 | 
O=C(Nc1cccc(-c2cn3cc(N4CCOCC4)cnc3n2)n1)N1CCCC1 | < 0.5 | > 50.1 | 
O=C(Nc1cccc(-c2cc3cc(N4CCOCC4)nnc3o2)c1)N1CCCC1 |  | > 50.1 | 
O=C(Nc1cccc(-c2nc3ncccc3o2)c1)c1ccco1 | 24 | > 50.1 | EC50 [4]: 6.31 µM
O=C(Nc1ccc(F)c(-c2ccn3c(N4CCOCC4)cnc3n2)c1)N1CCCC1 [GSK-3494245] | 0.8 | ≥ 63.1 | solubility at 4 h [2]: 440 µM (≈ 181 µg/mL); Activity (Leishmania donovani [7]): Active; Activity [5]: Non-Toxic; ED90 (Leishmania donovani [8]): 16 mg/kg; ED99 (Leishmania donovani [8]): 30 mg/kg; EC50 [4]: 1.58 µM
O=C(Nc1ccc(F)c(-c2cn3cc(N4CCOCC4)cnc3n2)c1)N1CCCC1 | < 0.5 | > 50.1 | T>EC90 [9]: > 6 h; solubility at 4 h [2]: 15 µM (≈ 6.16 µg/mL); pEC90 (THP-1): 5.7; remaining at 3 h [10]: 100%; T>EC90 [11]: 2 h; Activity [5]: Toxic; EC50 [4]: 0.631 µM; remaining at 3 h [12]: 100%
O=C(Nc1cc(-c2cn3cc(N4CCOCC4)cnc3n2)ncn1)N1CCCC1 | < 0.5 | > 50.1 | 
Cn1c(-c2cc(NC(=O)N3CCCC3)ccc2F)cc2cc(N3CCOCC3)cnc21 |  | > 50.1 | 
O=C(Nc1ccc(F)c(-c2nc3cc(N4CCOCC4)cnn3n2)c1)N1CCCC1 | 0.7 | > 50.1 | solubility at 4 h [2]: 182 µM (≈ 74.9 µg/mL); EC50 [4]: 0.794 µM
COc1ccc(NC(=O)N2CCCC2)cc1-c1cn2cc(N3CCOCC3)cnc2n1 | < 0.5 | > 50.1 | 
C[C@@H]1CN(c2cnc3nc(-c4cc(NC(=O)N5CCCC5)ccc4F)ccn23)CCO1 | 1.8 |  | solubility at 4 h [2]: 1580 µM (≈ 670 µg/mL); solubility kinetic [3]: 345 µM (≈ 146 µg/mL); EC50 [4]: 1 µM
O=C(Nc1cncc(-c2cn3cc(N4CCOCC4)cnc3n2)n1)N1CCCC1 | < 0.5 | > 50.1 | 
O=C(Nc1cccc(-c2nc3ccccc3o2)c1)c1ccco1 |  | > 50.1 | Activity [5]: Toxic
O=C(Nc1ccc(F)c(-c2cnn3c(-c4ccccc4)cnc3n2)c1)N1CCCC1 | 3.3 | > 50.1 | solubility at 4 h [2]: 3 µM (≈ 1.21 µg/mL); EC50 [4]: 1.26 µM
